This note sets out measurements from ChEMBL document CHEMBL1671803, “Synthesis and evaluation of 11C-labeled imidazo[2,1-b]benzothiazoles (IBTs) as PET tracers for imaging β-amyloid plaques in Alzheimer's disease” (J Med Chem, 2011).

In data set [1] the test system is Brain. Nature of the data set: Drug uptake in Balb-C mouse brain at 4-6 MBq after 5 mins by gamma counting. The format is ADME, tissue-based. To be noted: in vivo. In short, it runs like this: (§1)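 Normal male Balb-C mice were given an iv [11C]-labeled compound. Brain uptake was measured as %ID/g at 5 and 30 min post-injection (n=5). Clearance is expressed as the 5 min/30 min %ID/g ratio.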

Data set [2] in a line: Drug uptake in Balb-C mouse brain assessed as compound remaining at 4-6 MBq after 10 mins by gamma counting. The format is ADME, tissue-based. To be noted: read-out: Drug uptake. An outline of the steps:
(§2)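 Normal Balb-C mice received an iv [11C]-labeled tracer. HPLC analysis of blood and brain homogenates was done at 10 and 30 min post-injection to give percent intact tracer (n=3).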

Data set [3] can be described thus: Drug uptake in Balb-C mouse blood assessed as compound remaining at 4-6 MBq after 30 mins by gamma counting. It is filed as ADME, tissue-based. To be noted: read-out: Drug uptake. An outline of the steps: as §2
Data set [4] is described as follows: Drug uptake in Balb-C mouse brain assessed as compound remaining at 4-6 MBq after 30 mins by gamma counting. The format is ADME, tissue-based. The conditions noted are these: read-out: Drug uptake. In short, it runs like this: as §2
Data set [5] is described as follows: Drug uptake in Balb-C mouse blood assessed as compound remaining after 10 mins at 4-6 MBq by gamma counting. The format is ADME, tissue-based. The conditions noted are these: read-out: Drug uptake. In short, it runs like this:
as §2

Data set [6] is described as follows: Octanol-phosphate buffered saline partition coefficient, log P of the compound at pH 7.4. It is filed as physicochemical.
Data set [7] has as its system Brain. Nature of the data set: Drug uptake in Balb-C mouse brain at 4-6 MBq after 30 mins by gamma counting. It is filed as ADME, tissue-based. The conditions noted are these: in vivo, 0.5 h. An outline of the steps:
as §1

Data set [8] has as its target T1, Amyloid-beta precursor protein (Homo sapiens, UniProt P05067). Put plainly: Displacement of [3H]PiB from human amyloid beta (1-42) at 100 nM after 180 mins by liquid scintillation counter. (In a radioligand displacement assay an active substance lowers the binding of a labelled ligand.)
Data set [9] relates to Brain. Nature of the data set: Drug uptake in Balb-C mouse brain at 4-6 MBq by gamma counting. To be noted: in vivo.
The target of data set [10] is T1, Amyloid-beta precursor protein. Put plainly: Displacement of [3H]PiB from human amyloid beta (1-40) at 100 nM after 180 mins by liquid scintillation counter.
In data set [11] the test system is Mus musculus. Nature of the data set: Binding affinity to amyloid beta in telencephalon region in iv dosed APP/PS1 transgenic C57BL6/J mouse alzheimer's disease model after 5 to 30 mins by autoradiography analysis relative to control. It is filed as functional, organism-based. An outline of the steps:
(§3)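 APP/PS1 (ARTE10) homozygous female mice, 22 months old, with age- and gender-matched C57BL6/J female controls (two each). A single tail-vein bolus of [11C]5 mixed with [3H]1a (7.2 MBq) was given. Readouts were telencephalon/cerebellum ratios from three sources: μPET/CT coregistered to an MRI template (summed 20-30 min), dual-label digital autoradiography of 12 μm sections, and regional biodistribution, all at 30 min p.i.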

The subject of data set [12] is Mus musculus. Nature of the data set: Binding affinity to amyloid beta in iv dosed telencephalon region in APP/PS1 transgenic C57BL6/J mouse alzheimer's disease model after 5 to 30 mins by micro PET examination relative to control. The format is functional, organism-based. An outline of the steps:
as §3

The subject of data set [13] is Mus musculus. Put plainly: Binding affinity to amyloid beta in telencephalon region in APP/PS1 transgenic C57BL6/J mouse alzheimer's disease model at 50.2 MBq, iv after 5 to 30 mins by MRI examination relative to control. It is filed as functional, organism-based. The conditions noted are these: 50.2 M, tested as the 11C-labelled form. In short, it runs like this:
as §3

In data set [14] the test system is Mus musculus. Put plainly: Binding affinity to amyloid beta in telencephalon region in APP/PS1 transgenic C57BL6/J mouse alzheimer's disease model at 50.2 MBq, iv after 5 to 30 mins by autoradiography analysis relative to control. It is filed as functional, organism-based. To be noted: 50.2 M, tested as the 11C-labelled form. An outline of the steps: as §3
In data set [15] the test system is Mus musculus. Put plainly: Binding affinity to amyloid beta in telencephalon region in APP/PS1 transgenic C57BL6/J mouse alzheimer's disease model at 50.2 MBq, iv after 5 to 30 mins by micro PET examination relative to control. The format is functional, organism-based. To be noted: 50.2 M, tested as the 11C-labelled form. In short, it runs like this:
as §3

Data set [16] has as its system Brain. Nature of the data set: Ratio of drug uptake in Balb-C mouse brain after 5 mins to drug uptake in Balb-C mouse brain after 30 mins. The format is ADME, tissue-based. To be noted: in vivo. An outline of the steps: as §1
The test system of data set [17] is Mus musculus. Nature of the data set: Binding affinity to amyloid beta in cerebellum region in APP/PS1 transgenic C57BL6/J mouse alzheimer's disease model at 50.2 MBq, iv after 5 to 30 mins by autoradiography analysis relative to control. The format is functional, organism-based. The conditions noted are these: 50.2 M, tested as the 11C-labelled form. In short, it runs like this: as §3

Data set [18] relates to Mus musculus. Nature of the data set: Binding affinity to amyloid beta in cerebellum region in APP/PS1 transgenic C57BL6/J mouse alzheimer's disease model at 50.2 MBq, iv after 5 to 30 mins by micro PET examination relative to control. The format is functional, organism-based. The conditions noted are these: 50.2 M, tested as the 11C-labelled form. An outline of the steps:
as §3

Data set [19] relates to Mus musculus. Nature of the data set: Binding affinity to amyloid beta in cerebellum region in APP/PS1 transgenic C57BL6/J mouse alzheimer's disease model at 50.2 MBq, iv after 5 to 30 mins by MRI examination relative to control. The format is functional, organism-based. To be noted: 50.2 M, tested as the 11C-labelled form. In short, it runs like this: as §3
The mark [20] stands for this setting: tested as the 11C-labelled form.

Activity calls are given as the source filed them. No cut-off for these calls is given here.

T1 sequence (P05067 whole entry): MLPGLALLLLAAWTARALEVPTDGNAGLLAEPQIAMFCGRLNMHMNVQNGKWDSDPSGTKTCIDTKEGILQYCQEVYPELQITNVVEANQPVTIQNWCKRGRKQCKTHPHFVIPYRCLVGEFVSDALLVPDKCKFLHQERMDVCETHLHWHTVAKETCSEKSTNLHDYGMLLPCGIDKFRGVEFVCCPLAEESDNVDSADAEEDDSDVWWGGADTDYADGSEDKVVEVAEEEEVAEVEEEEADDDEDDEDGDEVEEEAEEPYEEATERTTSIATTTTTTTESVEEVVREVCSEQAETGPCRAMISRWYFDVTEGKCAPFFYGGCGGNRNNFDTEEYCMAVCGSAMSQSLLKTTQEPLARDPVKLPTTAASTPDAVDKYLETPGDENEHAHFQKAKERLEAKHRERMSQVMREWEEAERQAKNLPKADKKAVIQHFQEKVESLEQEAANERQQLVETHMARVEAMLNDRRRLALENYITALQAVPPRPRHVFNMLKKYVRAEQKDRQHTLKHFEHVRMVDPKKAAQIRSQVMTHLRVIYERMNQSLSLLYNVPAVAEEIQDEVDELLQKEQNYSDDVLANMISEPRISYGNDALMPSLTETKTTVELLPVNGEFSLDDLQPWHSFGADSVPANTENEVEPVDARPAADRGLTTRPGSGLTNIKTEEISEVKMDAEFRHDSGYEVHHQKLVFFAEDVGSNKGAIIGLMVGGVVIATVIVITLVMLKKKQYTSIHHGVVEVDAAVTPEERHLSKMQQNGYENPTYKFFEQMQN

In the case of `COc1ccc2c(c1)sc1nc(-c3ccc(N[11CH3])cc3)cn12`, the Drug uptake result with Brain [1] is “Active”. The figures for the remaining at 10 min in data set [2] and in [5] were 95% and 15%, respectively. Moreover, the remaining at 0.5 h was 7% in data set [3] and 91% in data set [4].
One may read the logD as lipophilicity at a set pH, counting ionised and neutral species. The low end stands for lower lipophilicity, the high end for higher lipophilicity. Usually inhibition stands for the relative decrease from the control value, in per cent. Higher therefore signals a response far below the control. The compound `COc1ccc2c(c1)sc1nc(-c3ccc(N(C)C)cc3)cn12` returned a log distribution coefficient (logD) in data set [6] of 1.9. Moreover, the Drug uptake in the data set with Brain [7] was determined as 0.7 % ID/g; in the data set on Brain [9], 1.9 % ID/g. The inhibition was 91% in data set [8] and 89% in data set [10].
For `CCN(CC)c1ccc(-c2cn3c(n2)sc2cc(OC)ccc23)cc1`, in that order: 2.2, 0.7 % ID/g, 1.9 % ID/g, 91% and 79%.
Turning to `CNc1ccc(-c2nc3ccc(O)cc3s2)cc1`, the outcome with Mus musculus [11] (tested as the 3H-labelled form) and in the data set with Mus musculus [12] (tested as the 3H-labelled form) was Active. Further, the inhibition in [8] came out at 83%; in data set [10] it was 88%.
On to `COc1ccc2c(c1)sc1nc(-c3ccc(NC(C)=O)cc3)cn12`, for which the inhibition in [8] came to 64%; in data set [10] it was 44%.
As to `CNc1ccc(-c2cn3c(n2)sc2cc(O)ccc23)cc1`, the logD in data set [6] was 1.2. The Drug uptake is 0.7 % ID/g in the data set on Brain [7] and 1.9 % ID/g in the data set on Brain [9]. Moreover, the values for the inhibition in data set [8] and in data set [10] were 73% and 46%, respectively.
For `COc1ccc2c(c1)sc1nc(-c3ccc(N4CCCC4)cc3)cn12`, the logD in [6] was 1.9. In addition, the Drug uptake in the data set on Brain [7] is given as 0.7 % ID/g; in the data set with Brain [9], 1.9 % ID/g. The results for the inhibition in data set [8] and in data set [10] were 82% and 91%, respectively.
One may read the Ki as the dissociation constant of the complex between target and ligand, obtained from inhibition or displacement. Lower therefore signals a stronger hold on the target. Consider `CNc1ccc(-c2cn3c(n2)sc2cc(OC)ccc23)cc1`, for which the result in the data set with Mus musculus [13], in the data set with Mus musculus [14], with Mus musculus [15], in the data set on Mus musculus [11] (setting [20]) and with Mus musculus [12] (setting [20]) was Active. Moreover, the Ratio in the data set with Brain [16] turned out to be 9.1. This compound also had a logD in [6] of 1.7. The compound also displayed a Drug uptake with Brain [7] of 0.7 % ID/g. Moreover, the result in the data set on Mus musculus [17], with Mus musculus [18] and in the data set with Mus musculus [19] was inactive. For the same compound, the Ki in data set [8] came to 5.8 nM; in data set [10] it was 3.5 nM. Further, the inhibition in data set [8] was 97%; in [10] it was 95%.
With `COc1ccc2c(c1)sc1nc(-c3ccc(N)cc3)cn12`, the inhibition in [8] was 74%; in [10] it was 57%.
On the same counts, the results for `Oc1ccc2c(c1)sc1nc(-c3ccc(N4CCCC4)cc3)cn12` are 91% and 91%.
Consider `CN(C)c1ccc(-c2cn3c(n2)sc2cc(O)ccc23)cc1`, for which the figures for the inhibition in data set [8] and in data set [10] were 86% and 85%, respectively.
On the same counts, the results for `Nc1ccc(-c2cn3c(n2)sc2cc(O)ccc23)cc1` are 48% and 48%.
For `CCN(CC)c1ccc(-c2cn3c(n2)sc2cc(O)ccc23)cc1`, in that order: 91% and 79%.
